In data set [1] the target is T1, Amine oxidase [flavin-containing] A (Homo sapiens, UniProt P21397).
T1 sequence (P21397 whole entry): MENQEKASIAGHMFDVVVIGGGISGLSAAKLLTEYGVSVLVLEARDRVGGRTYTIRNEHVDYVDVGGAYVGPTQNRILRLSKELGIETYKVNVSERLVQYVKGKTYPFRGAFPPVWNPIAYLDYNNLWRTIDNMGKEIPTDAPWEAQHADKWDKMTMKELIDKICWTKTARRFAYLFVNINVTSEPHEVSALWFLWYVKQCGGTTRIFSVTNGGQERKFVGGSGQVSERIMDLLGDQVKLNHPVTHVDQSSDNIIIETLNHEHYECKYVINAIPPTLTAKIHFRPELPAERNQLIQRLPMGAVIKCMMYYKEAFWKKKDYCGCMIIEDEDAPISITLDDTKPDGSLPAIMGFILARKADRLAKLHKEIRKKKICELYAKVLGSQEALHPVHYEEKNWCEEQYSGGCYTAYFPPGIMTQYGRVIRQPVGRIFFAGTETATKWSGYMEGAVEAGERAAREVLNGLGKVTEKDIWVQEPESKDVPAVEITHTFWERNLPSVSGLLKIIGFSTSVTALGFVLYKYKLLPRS
The experiment in a line: Inhibition of recombinant human MAO-A using kynuramine as substrate after 20 mins by fluorescence assay.

In data set [2] the target is T2, Amine oxidase [flavin-containing] B (Homo sapiens, UniProt P27338).
T2 sequence (P27338 whole entry): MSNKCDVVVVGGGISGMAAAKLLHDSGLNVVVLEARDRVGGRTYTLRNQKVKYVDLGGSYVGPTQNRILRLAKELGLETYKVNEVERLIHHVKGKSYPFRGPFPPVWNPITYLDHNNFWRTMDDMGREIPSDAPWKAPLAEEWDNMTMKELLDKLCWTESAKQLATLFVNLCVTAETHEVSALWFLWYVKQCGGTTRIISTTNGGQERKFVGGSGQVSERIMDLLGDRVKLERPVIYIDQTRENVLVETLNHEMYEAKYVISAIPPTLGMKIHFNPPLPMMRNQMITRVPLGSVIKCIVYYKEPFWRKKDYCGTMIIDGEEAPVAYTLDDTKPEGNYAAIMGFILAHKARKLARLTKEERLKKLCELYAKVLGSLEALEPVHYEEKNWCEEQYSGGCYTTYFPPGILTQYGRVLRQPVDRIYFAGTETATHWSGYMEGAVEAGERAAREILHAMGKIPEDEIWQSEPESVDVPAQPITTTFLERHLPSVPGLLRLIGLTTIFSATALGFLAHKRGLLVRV

Data set [3] has as its target T2, Amine oxidase [flavin-containing] B. The data set can be described thus: Reversible inhibition of recombinant human MAO-B assessed as residual activity at 4 times IC50 using kynuramine as substrate pre-incubated for 15 mins followed by 2 fold dilution of compound for 24 hrs and subsequent substrate addition measured after 20 mins by fluorescence assay relative to control.

For data set [4] the target is unchanged. The experiment in a line: Competitive inhibition of recombinant human MAO-B using kynuramine as substrate pre-incubated for 15 mins followed by 2 fold compound dilution for 24 hrs and subsequent substrate addition measured after 20 mins by Lineweaver-Burk plot analysis. Put shortly: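 20 min at 37 °C, NaOH stop, 4-hydroxyquinoline fluorescence read. Six Lineweaver-Burk plots; Ki from x-intercept of slope versus inhibitor concentration.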

For data set [5], the target named is Cholinesterase (Equus caballus) (UniProt P81908). The experiment in a line: Inhibition of horse serum BuChE at 3 uM using butyrylthiocholine iodide as substrate preincubated for 15 mins followed by substrate addition measured after 10 mins by spectrophotometry based-Ellman's method.
Cholinesterase (Equus caballus), sequence (P81908 whole entry): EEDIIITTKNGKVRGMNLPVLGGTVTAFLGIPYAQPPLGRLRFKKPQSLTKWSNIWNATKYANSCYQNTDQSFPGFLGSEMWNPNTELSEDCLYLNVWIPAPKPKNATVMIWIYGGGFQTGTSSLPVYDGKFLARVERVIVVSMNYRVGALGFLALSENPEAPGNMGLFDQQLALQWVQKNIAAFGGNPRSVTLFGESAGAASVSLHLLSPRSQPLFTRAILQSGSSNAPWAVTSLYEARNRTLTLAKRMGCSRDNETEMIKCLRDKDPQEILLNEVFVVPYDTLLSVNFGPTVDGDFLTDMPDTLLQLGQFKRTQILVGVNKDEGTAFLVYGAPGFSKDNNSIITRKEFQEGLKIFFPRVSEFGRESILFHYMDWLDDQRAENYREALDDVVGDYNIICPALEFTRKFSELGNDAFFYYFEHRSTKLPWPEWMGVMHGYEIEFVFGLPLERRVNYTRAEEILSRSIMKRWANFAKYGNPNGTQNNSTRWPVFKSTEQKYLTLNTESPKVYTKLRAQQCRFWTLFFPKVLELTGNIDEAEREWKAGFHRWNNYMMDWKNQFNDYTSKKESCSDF
Data set [6] can be described thus: Antioxidant activity assessed as total antioxidant capacity after 90 mins by phosphomolybdenum method. It counts as functional. The gist of the method: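 Sample combined with reagent of 0.6 M sulphuric acid, 28 mM sodium phosphate and 4 mM ammonium molybdate; heated 90 min at 95 °C, absorbance at 695 nm. EC50 = concentration giving absorbance 0.5; trolox as reference.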

The nature of data set [7]: Antioxidant activity assessed as ferric ion reducing activity using Fe3+-TPTZ after 30 mins by FRAP assay. It is filed as functional. Put shortly: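 FRAP reagent: acetate buffer (0.3 M, pH 3.6), TPTZ (10 mM) in 40 mM HCl and FeCl3 (20 mM), 10:1:1 v/v/v. Sample added, 30 min at room temperature, absorbance at 593 nm. Expressed as EC50.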
Data set [8] is described as follows: Antioxidant activity assessed as cupric ion reducing activity after 30 mins by CUPRAC assay. It counts as functional. Put shortly:
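Sample mixed with CuCl2 (10 mM), neocuproine (7.5 mM) and NH4Ac buffer (1 M, pH 7.0) stock reagents; blank lacks CuCl2. Absorbance at 450 nm after 30 min at room temperature, blank subtracted. Expressed as EC50.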

Data set [9] in a line: Antioxidant activity assessed as DPPH radical scavenging activity after 30 mins. It counts as functional. The gist of the method:
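Sample added to 0.004% DPPH in methanol, kept 30 min in the dark at room temperature, absorbance read at 517 nm. IC50 taken as the concentration scavenging 50% of DPPH radicals; trolox as reference.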

The nature of data set [10]: Antioxidant activity assessed as ABTS radical scavenging activity measured after 12 to 16 hrs. It is filed as functional. The gist of the method:
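ABTS radical cation generated from 7 mM ABTS with 2.45 mM potassium persulphate, 12-16 h dark at room temperature, then diluted with methanol to A734 0.700 ± 0.02. Sample mixed with ABTS solution, 30 min at room temperature, absorbance read at 734 nm. IC50 = concentration scavenging 50% of radicals; trolox reference.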

Data set [11] has as its target T2, Amine oxidase [flavin-containing] B. The data set can be described thus: Inhibition of recombinant human MAO-B assessed as residual activity at 4 times IC50 using kynuramine as substrate pre-incubated for 15 mins substrate addition measured after 20 mins by fluorescence assay relative to control.

Regarding `C/C(=N/Nc1nc(-c2cccc([N+](=O)[O-])c2)cs1)C1CC1`, the IC50 came out at 2.66 µM in [1], 0.0053 µM in data set [2], 1260 µM in [9] and 1060 µM in [10]. Moreover, the Activity in [3] turned out to be 91%; in data set [11], 46%. Besides, the Ki in [4] is 0.0073 µM. For the same molecule, in data set [5], the inhibition stood at 12.8%. Besides, the figures for the EC50 in data set [6], in data set [7] and in [8] were 1470 µM, 470 µM and 530 µM, respectively.
